Test results: ChEMBL document CHEMBL4184325, “Discovery of 4,7-Diamino-5-(4-phenoxyphenyl)-6-methylene-pyrimido[5,4- b]pyrrolizines as Novel Bruton's Tyrosine Kinase Inhibitors” (J Med Chem, 2018)
The source made the active and inactive calls. The calls are words filed in the database; no cut-off is given here.

Tests used:
TMD8 [1] = experiment: Cell cycle arrest in human TMD8 cells assessed as accumulation at G2 phase at 10 nM after 48 hrs by propidium iodide staining-based flow cytometric method (reference value: 14.53%); format: functional
Summary of the method: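 TMD8 cells in RPMI-1640 with FBS, 37 °C, 5% CO2, treated at indicated concentrations for 48 h; permeabilized cells stained with propidium iodide and analysed by flow cytometry for cell-cycle phase distribution. Three independent experiments, mean ± SD.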

[2] = target: Platelet-derived growth factor receptor beta (Homo sapiens, UniProt P09619); experiment: Inhibition of recombinant human PDGFR-beta using Poly(Glu, Tyr) 4:1 as substrate after 1 hr by ELISA
Platelet-derived growth factor receptor beta, sequence (P09619 whole entry): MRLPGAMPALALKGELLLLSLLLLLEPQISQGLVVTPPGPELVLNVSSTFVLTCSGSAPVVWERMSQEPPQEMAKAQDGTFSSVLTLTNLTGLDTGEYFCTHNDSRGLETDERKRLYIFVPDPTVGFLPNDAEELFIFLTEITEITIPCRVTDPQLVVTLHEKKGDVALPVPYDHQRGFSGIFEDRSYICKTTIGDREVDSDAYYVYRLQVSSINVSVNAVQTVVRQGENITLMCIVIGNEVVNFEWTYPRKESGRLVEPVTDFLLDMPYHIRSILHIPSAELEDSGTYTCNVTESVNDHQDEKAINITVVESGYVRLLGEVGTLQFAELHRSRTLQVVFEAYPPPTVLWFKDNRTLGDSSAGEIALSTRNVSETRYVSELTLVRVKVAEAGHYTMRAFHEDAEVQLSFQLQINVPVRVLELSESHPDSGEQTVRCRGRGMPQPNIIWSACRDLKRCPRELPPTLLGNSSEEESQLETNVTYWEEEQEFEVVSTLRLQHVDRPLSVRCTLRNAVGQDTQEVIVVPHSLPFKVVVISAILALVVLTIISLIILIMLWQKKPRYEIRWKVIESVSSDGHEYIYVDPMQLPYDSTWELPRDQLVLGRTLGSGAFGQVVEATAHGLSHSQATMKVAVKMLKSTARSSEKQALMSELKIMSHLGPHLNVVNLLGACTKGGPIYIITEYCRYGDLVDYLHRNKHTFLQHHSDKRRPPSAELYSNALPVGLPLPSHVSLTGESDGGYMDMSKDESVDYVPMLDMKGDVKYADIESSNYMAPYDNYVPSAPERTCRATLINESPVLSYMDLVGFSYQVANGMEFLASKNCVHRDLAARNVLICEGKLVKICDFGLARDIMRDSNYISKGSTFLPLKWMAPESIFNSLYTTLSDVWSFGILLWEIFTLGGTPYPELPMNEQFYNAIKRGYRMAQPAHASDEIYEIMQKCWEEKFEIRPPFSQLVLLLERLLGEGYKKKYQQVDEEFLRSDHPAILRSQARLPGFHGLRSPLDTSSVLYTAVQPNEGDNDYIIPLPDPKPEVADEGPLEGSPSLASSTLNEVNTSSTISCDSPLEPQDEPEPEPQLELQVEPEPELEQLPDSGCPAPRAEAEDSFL

[3] = Drug metabolism in rat liver microsomes assessed as (S)-N-(4-amino-5-(4-(4-hydroxyphenoxy)phenyl)-6-methylene-7,8-dihydro-6H-pyrimido[5,4-b]pyrrolizin-7-yl)acrylamide formation after 3 hrs; format: ADME, microsome
Rattus norvegicus [4] = experiment: Half life in rat at 1 mg/kg, iv; format: ADME, organism-based; conditions: in vivo
Summary of the method: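 Rats given 1 mg/kg intravenously; vehicle DMSO, Tween 80, normal saline; values are the average of three determinations.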

TMD8 [5] = experiment: Induction of apoptosis in human TMD8 cells assessed as late apoptotic cells at 10 nM after 72 hrs by Annexin-FITC/propidium iodide staining-based flow cytometric method (reference value: 3.2%); format: functional
[6] = target: T1, Tyrosine-protein kinase ITK/TSK (Homo sapiens, UniProt Q08881); experiment: Inhibition of recombinant human ITK using Poly(Glu, Tyr) 4:1 as substrate after 1 hr by ELISA
T1 sequence (Q08881 whole entry): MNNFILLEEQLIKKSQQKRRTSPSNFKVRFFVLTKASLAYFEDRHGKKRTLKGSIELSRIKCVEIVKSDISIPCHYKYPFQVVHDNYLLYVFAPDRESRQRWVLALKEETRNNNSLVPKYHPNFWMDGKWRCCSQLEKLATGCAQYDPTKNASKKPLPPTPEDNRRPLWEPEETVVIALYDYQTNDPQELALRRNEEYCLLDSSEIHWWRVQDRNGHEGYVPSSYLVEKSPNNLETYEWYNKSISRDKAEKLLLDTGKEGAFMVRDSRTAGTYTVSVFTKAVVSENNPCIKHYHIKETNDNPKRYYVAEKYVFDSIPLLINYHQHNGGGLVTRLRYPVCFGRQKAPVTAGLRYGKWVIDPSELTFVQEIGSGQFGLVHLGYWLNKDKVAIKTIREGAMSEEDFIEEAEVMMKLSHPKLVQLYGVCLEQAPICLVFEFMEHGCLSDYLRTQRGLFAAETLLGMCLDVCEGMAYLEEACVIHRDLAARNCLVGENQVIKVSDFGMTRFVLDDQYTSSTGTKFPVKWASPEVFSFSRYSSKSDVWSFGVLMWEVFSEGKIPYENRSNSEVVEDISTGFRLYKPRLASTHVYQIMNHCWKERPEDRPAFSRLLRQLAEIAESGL
Summary of the method: (§1)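 Kinase activity was measured by ELISA on wells precoated with 20 µg/mL poly(Glu,Tyr) 4:1. Enzyme was incubated with compound in 50 mM HEPES pH 7.4, 20 mM MgCl2, 0.1 mM MnCl2, 0.2 mM Na3VO4, 1 mM DTT with 5 µM ATP at 37 °C for 1 h. Phosphotyrosine was detected with PY99 antibody, HRP secondary and OPD, read at A492. IC50 is the mean of duplicates.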

TMD8 [7] = experiment: Cell cycle arrest in human TMD8 cells assessed as accumulation at S phase at 100 nM after 48 hrs by propidium iodide staining-based flow cytometric method (reference value: 34.15%); format: functional
Rattus norvegicus [8] = experiment: AUC (0 to infinity) in rat at 3 mg/kg, po; format: ADME, organism-based; set-up: dose 3 mg/kg, time infinity, route oral; conditions: in vivo
Summary of the method: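 Rats dosed orally at 3 mg/kg; vehicle DMSO, Tween 80, normal saline; values are the average of three determinations.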

Ramos = experiment: Antiproliferative activity against human Ramos cells after 72 hrs by MTT assay; format: functional, cell-based
Summary of the method: (§2)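 Cells grown in RPMI-1640 with FBS at 37 °C, 5% CO2. Seeded and grown 2 h, then treated with various concentrations in PBS solution, each in triplicate, and cultured a further 72 h. Viability read by MTT. IC50 from the Logit method, given as mean ± SD of three independent determinations.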

Mus musculus [9] = experiment: Toxicity in CB17 SCID nude mouse xenografted with human TMD8 cells assessed as change in body weight at 15 mg/kg, po qd administered for 13 consecutive days measured during compound dosing up to day 17 post dose; format: organism-based; conditions: in vivo
Mus musculus [10] = experiment: In vivo inhibition of BTK autophosphorylation at Y223 in human TMD8 cells xenografted in CB17 SCID nude mouse at 15 mg/kg, […] by Western blot method; format: functional, organism-based
Ephrin type-A receptor 2 = Ephrin type-A receptor 2 (Homo sapiens, UniProt P29317); experiment: Inhibition of recombinant human EPHA2 using Poly(Glu, Tyr) 4:1 as substrate after 1 hr by ELISA
Ephrin type-A receptor 2, sequence (P29317 whole entry): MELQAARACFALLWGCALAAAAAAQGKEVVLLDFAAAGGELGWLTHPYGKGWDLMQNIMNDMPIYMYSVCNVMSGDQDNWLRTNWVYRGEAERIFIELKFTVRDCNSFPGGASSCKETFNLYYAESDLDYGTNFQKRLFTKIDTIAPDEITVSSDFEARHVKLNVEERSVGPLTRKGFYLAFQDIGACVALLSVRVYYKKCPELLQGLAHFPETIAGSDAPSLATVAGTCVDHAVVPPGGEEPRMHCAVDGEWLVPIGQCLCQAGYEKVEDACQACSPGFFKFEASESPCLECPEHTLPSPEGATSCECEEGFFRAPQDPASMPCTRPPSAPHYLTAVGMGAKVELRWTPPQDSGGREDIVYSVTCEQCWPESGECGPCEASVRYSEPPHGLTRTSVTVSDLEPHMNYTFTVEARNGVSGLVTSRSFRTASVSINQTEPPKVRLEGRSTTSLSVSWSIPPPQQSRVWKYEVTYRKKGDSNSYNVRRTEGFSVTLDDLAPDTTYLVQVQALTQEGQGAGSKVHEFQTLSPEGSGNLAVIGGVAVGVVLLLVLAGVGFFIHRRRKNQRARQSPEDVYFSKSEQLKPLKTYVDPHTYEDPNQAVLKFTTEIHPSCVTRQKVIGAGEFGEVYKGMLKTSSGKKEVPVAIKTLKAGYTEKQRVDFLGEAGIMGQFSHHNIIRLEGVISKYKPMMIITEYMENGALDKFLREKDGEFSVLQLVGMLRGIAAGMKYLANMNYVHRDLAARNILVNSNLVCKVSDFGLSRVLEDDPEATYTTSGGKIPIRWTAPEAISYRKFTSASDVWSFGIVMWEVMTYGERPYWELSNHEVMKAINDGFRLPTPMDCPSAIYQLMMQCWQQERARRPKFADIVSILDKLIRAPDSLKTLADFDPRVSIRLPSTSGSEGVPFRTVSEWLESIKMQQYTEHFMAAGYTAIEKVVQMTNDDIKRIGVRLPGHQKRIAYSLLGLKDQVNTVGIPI

TMD8 [11] = experiment: Antiproliferative activity against human TMD8 cells after 72 hrs by MTT assay; format: functional, cell-based; conditions: TMD8, 72 h; summary of the method: as §2
[12] = Drug metabolism in human liver microsomes assessed as (S)-N-(4-amino-5-(4-hydroxyphenyl)-6-methylene-7,8-dihydro-6H-pyrimido[5,4-b]pyrrolizin-7-yl)acrylamide formation after 3 hrs; format: ADME, microsome
[13] = Drug metabolism in human liver microsomes assessed as N-((S)-4-amino-6-methylene-5-(4-phenoxyphenyl)-7,8-dihydro-6H-pyrimido[5,4-b]pyrrolizin-7-yl)-2,3-dihydroxypropanamide formation after 3 hrs; format: ADME, microsome
[14] = target: Tyrosine-protein kinase BTK (Homo sapiens, UniProt Q06187); experiment: Inhibition of BTK autophosphorylation at Y223 in human TMD8 cells after 4 hrs by Western blot method
Tyrosine-protein kinase BTK, sequence (Q06187 whole entry): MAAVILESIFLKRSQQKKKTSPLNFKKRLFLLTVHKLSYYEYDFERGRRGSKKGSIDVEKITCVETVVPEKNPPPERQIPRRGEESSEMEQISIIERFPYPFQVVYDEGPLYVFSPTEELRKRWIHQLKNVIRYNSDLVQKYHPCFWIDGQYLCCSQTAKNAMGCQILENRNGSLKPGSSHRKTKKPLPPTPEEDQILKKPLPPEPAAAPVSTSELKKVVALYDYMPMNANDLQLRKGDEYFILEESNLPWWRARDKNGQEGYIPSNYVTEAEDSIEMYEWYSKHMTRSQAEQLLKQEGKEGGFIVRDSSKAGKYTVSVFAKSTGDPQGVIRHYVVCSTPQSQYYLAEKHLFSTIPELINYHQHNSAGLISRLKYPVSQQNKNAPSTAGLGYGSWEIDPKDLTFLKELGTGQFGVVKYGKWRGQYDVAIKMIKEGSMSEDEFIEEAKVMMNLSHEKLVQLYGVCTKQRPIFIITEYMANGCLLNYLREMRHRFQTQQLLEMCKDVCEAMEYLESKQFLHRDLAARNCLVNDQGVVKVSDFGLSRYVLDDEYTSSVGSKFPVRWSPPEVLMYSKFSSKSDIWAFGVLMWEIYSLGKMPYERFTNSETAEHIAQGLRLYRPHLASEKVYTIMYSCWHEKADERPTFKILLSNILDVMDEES

[15] = target: Proto-oncogene tyrosine-protein kinase receptor Ret (Homo sapiens, UniProt P07949); experiment: Inhibition of recombinant human RET using Poly(Glu, Tyr) 4:1 as substrate after 1 hr by ELISA
Proto-oncogene tyrosine-protein kinase receptor Ret, sequence (P07949 whole entry): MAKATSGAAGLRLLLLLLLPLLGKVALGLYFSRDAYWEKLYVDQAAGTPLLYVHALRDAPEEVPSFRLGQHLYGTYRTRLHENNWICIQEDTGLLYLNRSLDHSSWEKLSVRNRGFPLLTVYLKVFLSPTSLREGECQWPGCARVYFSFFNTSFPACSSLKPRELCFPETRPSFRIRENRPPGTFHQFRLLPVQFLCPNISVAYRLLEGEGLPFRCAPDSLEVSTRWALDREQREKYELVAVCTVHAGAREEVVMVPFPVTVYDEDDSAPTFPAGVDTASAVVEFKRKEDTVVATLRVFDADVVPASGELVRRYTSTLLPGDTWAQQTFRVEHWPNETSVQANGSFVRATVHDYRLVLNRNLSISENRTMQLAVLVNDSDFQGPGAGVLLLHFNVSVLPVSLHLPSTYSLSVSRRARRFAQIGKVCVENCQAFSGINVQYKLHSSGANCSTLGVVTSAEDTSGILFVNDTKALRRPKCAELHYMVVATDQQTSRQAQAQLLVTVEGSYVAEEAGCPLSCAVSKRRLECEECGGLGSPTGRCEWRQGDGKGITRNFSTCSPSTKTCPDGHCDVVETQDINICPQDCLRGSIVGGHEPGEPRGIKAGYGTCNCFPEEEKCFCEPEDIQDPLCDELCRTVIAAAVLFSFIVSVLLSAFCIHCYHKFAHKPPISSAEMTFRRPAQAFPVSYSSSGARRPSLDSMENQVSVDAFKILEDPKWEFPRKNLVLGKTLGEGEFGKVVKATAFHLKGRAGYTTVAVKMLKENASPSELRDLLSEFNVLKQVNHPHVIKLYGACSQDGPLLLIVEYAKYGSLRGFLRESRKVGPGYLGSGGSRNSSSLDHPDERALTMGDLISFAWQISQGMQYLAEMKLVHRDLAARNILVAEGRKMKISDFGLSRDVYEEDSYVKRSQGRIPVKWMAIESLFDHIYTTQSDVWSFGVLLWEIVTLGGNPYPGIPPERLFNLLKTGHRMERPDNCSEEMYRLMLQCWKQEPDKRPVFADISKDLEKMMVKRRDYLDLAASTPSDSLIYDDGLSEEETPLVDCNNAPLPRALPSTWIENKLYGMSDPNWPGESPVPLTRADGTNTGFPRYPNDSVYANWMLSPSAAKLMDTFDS

[16] = Drug metabolism in rat liver microsomes assessed as (S,E)-N-(4-amino-6-methylene-5-(4-phenoxyphenyl)-7,8-dihydro-6H-pyrimido[5,4-b]pyrrolizin-7-yl)-3-hydroxyacrylamide formation after 3 hrs; format: ADME, microsome
Rattus norvegicus [17] = experiment: Volume of distribution at steady state in rat at 1 mg/kg, iv; format: ADME, organism-based; conditions: in vivo
Summary of the method: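 Rats were given compound at 1 mg/kg iv or 3 mg/kg po. Vehicle was DMSO, Tween 80 and normal saline. Values are the average of three determinations.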

TMD8 [18] = experiment: Cell cycle arrest in human TMD8 cells assessed as accumulation at G2 phase at 1 nM after 48 hrs by propidium iodide staining-based flow cytometric method (reference value: 14.53%); format: functional
[19] = Drug metabolism in rat liver microsomes assessed as (S)-4-(4-(4,7-diamino-6-methylene-7,8-dihydro-6H-pyrimido[5,4-b]pyrrolizin-5-yl)phenoxy)phenol formation after 3 hrs; format: ADME, microsome
[20] = Drug metabolism in mouse liver microsomes assessed as N-((S)-4-amino-6-methylene-5-(4-phenoxyphenyl)-7,8-dihydro-6H-pyrimido[5,4-b]pyrrolizin-7-yl)-2,3-dihydroxypropanamide formation after 3 hrs; format: ADME, microsome
[21] = target: Receptor tyrosine-protein kinase erbB-2 (Homo sapiens, UniProt P04626); experiment: Inhibition of recombinant human ErbB2 using Poly(Glu, Tyr) 4:1 as substrate after 1 hr by ELISA; summary of the method: as §1
Receptor tyrosine-protein kinase erbB-2, sequence (P04626 whole entry): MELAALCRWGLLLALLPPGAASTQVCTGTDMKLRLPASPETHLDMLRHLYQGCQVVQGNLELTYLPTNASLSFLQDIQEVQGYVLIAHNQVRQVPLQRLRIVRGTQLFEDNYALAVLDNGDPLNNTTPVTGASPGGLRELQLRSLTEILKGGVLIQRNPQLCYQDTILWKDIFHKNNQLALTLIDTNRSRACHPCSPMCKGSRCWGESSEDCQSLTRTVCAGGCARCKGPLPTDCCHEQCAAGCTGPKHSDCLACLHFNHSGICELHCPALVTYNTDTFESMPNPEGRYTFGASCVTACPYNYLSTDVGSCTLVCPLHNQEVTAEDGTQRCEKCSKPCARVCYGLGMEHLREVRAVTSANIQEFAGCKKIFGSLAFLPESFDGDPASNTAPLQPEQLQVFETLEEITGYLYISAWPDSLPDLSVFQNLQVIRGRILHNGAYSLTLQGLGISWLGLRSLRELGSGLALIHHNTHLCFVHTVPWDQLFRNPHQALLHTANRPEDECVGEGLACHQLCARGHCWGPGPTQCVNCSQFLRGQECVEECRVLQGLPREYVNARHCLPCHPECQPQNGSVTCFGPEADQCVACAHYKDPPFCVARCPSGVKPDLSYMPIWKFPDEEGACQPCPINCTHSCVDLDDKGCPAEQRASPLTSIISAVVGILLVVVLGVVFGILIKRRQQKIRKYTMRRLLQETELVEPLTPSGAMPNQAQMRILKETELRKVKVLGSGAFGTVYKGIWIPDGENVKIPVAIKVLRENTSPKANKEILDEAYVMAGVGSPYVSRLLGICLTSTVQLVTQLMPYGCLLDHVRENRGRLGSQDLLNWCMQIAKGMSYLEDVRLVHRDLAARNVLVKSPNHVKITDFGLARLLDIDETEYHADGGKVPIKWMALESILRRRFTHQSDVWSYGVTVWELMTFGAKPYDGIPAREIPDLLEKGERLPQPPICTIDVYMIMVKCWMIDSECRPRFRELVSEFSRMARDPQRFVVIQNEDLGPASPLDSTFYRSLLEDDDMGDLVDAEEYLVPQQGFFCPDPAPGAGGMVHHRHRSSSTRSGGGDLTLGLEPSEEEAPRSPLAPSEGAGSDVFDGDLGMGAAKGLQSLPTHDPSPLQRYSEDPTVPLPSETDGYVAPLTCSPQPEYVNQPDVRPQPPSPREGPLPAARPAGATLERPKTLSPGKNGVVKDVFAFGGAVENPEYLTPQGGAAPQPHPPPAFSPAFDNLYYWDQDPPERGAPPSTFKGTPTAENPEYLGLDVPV

IC50 [2]: 215 nM
Drug metabolism [3]: Metabolite_Detected
t1/2 (Rattus norvegicus [4]): 34.2 min
IC50 [6]: 15.1 nM
AUC (Rattus norvegicus [8]): 211 ng·h/mL
IC50 (Ramos): 5030 nM
IC50 (Ephrin type-A receptor 2): > 1000 nM
Drug metabolism [12]: Metabolite_Detected
Drug metabolism [13]: Metabolite_Detected
IC50 [14]: < 10 nM
IC50 [15]: 20.3 nM
Drug metabolism [16]: Metabolite_Detected
Vdss (Rattus norvegicus [17]): 1.3 L/kg
Drug metabolism [19]: Metabolite_Detected
Drug metabolism [20]: Metabolite_Detected
IC50 [21]: 23.2 nM
Compound: C=CC(=O)N[C@@H]1Cn2c(c(-c3ccc(Oc4ccccc4)cc3)c3c(N)ncnc32)C1=C
Activity (TMD8 [1]): 11.12%
Activity (TMD8 [5]): 12.5%
Activity (TMD8 [7]): 12.79%
Activity (Mus musculus [9]): Non-Toxic
inhibition (Mus musculus [10]): Active
IC50 (TMD8 [11]): 16 nM
Activity (TMD8 [18]): 17.32%
